One data set relates to L6. Nature of the data set: Cytotoxicity against rat L6 cells after 70 hrs by Alamar Blue assay. It counts as functional, cell-based. The following applies: L6, 70 h. The essentials:
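Rat skeletal myoblast L6 cells, 4000 per well, in RPMI 1640 with 1% L-glutamine and 10% fetal bovine serum. Eleven 3-fold serial drug dilutions were tested. Alamar Blue was added for a final 2 h. Fluorescence was read at excitation 536 nm and emission 588 nm. IC₅₀ is the mean of two independent assays.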

Data set [1] concerns Plasmodium falciparum. Nature of the data set: Antimalarial activity against erythrocytic stage of chloroquine-sensitive Plasmodium falciparum NF54 after 48 hrs by [3H]-hypoxanthine incorporation assay. It counts as functional, organism-based. The essentials:
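³H-hypoxanthine incorporation against P. falciparum NF54. DMSO stocks at 10 mg/mL were added to cultures in hypoxanthine-free RPMI 1640 with HEPES, NaHCO₃, neomycin and Albumax, using human A⁺ red cells at 2.5% haematocrit and 0.3% parasitaemia. Eleven 3-fold serial dilutions were tested. Incubation was under 4% CO₂/3% O₂/93% N₂. ³H-hypoxanthine was added after 48 h, followed by a further 24 h. Cells were harvested onto glass-fibre filters. IC₅₀ is the mean of two independent assays.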

Data set [2] can be described thus: Selectivity index, ratio of IC50 for rat L6 cells to IC50 for erythrocytic stage of chloroquine-sensitive Plasmodium falciparum NF54. Format: toxicity, cell-based. To be noted: read-out: Ratio IC50. The essentials:
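Selectivity index is the L6 cytotoxicity IC₅₀ divided by the NF54 antiplasmodial IC₅₀. Each IC₅₀ is the mean of two independent assays.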

Data set [3] relates to Plasmodium falciparum. Put plainly: Antimalarial activity against erythrocytic stage of chloroquine/pyrimethamine-resistant Plasmodium falciparum K1 after 48 hrs by [3H]-hypoxanthine incorporation assay. Format: functional, organism-based. Summed up: (§1)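 Chloroquine/pyrimethamine-resistant K1 and drug-susceptible NF54 P. falciparum were grown in hypoxanthine-free RPMI 1640 with HEPES, NaHCO₃, neomycin and Albumax, in human A⁺ erythrocytes at 2.5% haematocrit and 0.3% parasitaemia. DMSO stocks were 10 mg/mL, tested in eleven 3-fold dilutions under 4% CO₂/3% O₂/93% N₂. ³H-hypoxanthine was added at 48 h, then 24 h more before filter harvest. IC₅₀ is the mean of two assays; RI = K1/NF54 IC₅₀.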

Data set [4] can be described thus: Selectivity index, ratio of IC50 for rat L6 cells to IC50 for chloroquine/pyrimethamine-resistant Plasmodium falciparum K1. Format: toxicity, cell-based. The following applies: read-out: Ratio IC50.
The nature of data set [5]: Resistance index, ratio of IC50 for chloroquine/pyrimethamine-resistant Plasmodium falciparum K1 to IC50 for erythrocytic stage of chloroquine-sensitive Plasmodium falciparum NF54. Format: functional. Summed up: as §1
The nature of data set [6]: Binding affinity to haematin assessed as inhibition of beta-haematin formation after 5 to 6 hrs by pyridine-ferrichrome-based method. The essentials: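 Detergent (NP-40) mediated β-haematin formation assay, run manually. Compounds came from 20, 2 and 0.4 mM DMSO stocks, tested at 0–1000 µM final. Haematin was 100 µM final in 0.5 M acetate buffer, pH 4.8. Incubation was 5–6 h at 37 °C. Read-out used the pyridine-ferrichrome method with UV–vis absorbance. IC₅₀ came from sigmoidal dose–response fits.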

A value given as a limit tells only on which side of the number the result lay.

For orientation: IC50 means the point on the concentration scale where inhibition reaches its midpoint. On to `O=C(NCCCNc1nc2ccccc2c2[nH]c3ccccc3c12)c1cccs1`, for which the IC50 worked out at 3.5 µM in the data set with L6, 0.0724 µM with Plasmodium falciparum [1], 0.0849 µM in the data set with Plasmodium falciparum [3] and 24.1 µM in data set [6]. Besides, the values for the selectivity ratio in data set [2] and in data set [4] were 48.3 and 41.2, respectively. In data set [5], the Ratio IC50 was determined as 1.2.
For the compound `NCCCN1CCN(CCCNc2nc3ccccc3c3[nH]c4ccccc4c23)CC1`, the IC50 with L6 is 1.78 µM; with Plasmodium falciparum [1], 0.0264 µM; in data set [6] it was 62.4 µM. Besides, the selectivity ratio in data set [2] is 67.3.
As for `OCCCNc1nc2ccccc2c2[nH]c3ccccc3c12`, the values for the IC50 (with L6; in the data set with Plasmodium falciparum [1]; in data set [6]) were 0.717 µM, 0.227 µM and 287 µM, respectively. In data set [2], the selectivity ratio worked out at 3.2.
Turning to `CC(CNC(=O)Nc1ccccc1)CNc1nc2ccc(Cl)cc2c2[nH]c3ccccc3c12` (configuration not stated), the IC50 with L6 was determined as 4.11 µM; with Plasmodium falciparum [1] it was 0.0109 µM; in the data set on Plasmodium falciparum [3], 0.0175 µM; in data set [6], 14.6 µM. Moreover, the selectivity ratio in data set [2] came to 377; in data set [4], 235. Besides, the Ratio IC50 in data set [5] is 1.6.
For the compound `c1ccc2c(c1)nc(N1CCCNCC1)c1c3ccccc3[nH]c21`, the IC50 turned out to be 4.11 µM in the data set on L6, 0.0632 µM in the data set with Plasmodium falciparum [1] and 171 µM in data set [6]. In data set [2], the selectivity ratio came out at 65.
The matching figures for `Cc1ccc2nc(NCCCN)c3c4ccccc4[nH]c3c2c1`: 0.322 µM, 0.0361 µM, 60.9 µM and 8.9.
Regarding `Clc1nc2ccccc2c2[nH]c3ccccc3c12`, the IC50 is 193 µM with L6, 10.2 µM in the data set with Plasmodium falciparum [1] and over 1000 µM in data set [6]. Further, the selectivity ratio in data set [2] is 18.9.
For the compound `Cn1c2ccccc2c2c(NCC(C)(C)CN)nc3ccccc3c21`, the IC50 came out at 0.259 µM in the data set with L6, 0.274 µM in the data set with Plasmodium falciparum [1] and 1000 µM in data set [6]. The selectivity ratio in data set [2] is 0.9.
The matching figures for `COc1ccc2nc(NCCCN)c3c4ccccc4n(C)c3c2c1`: 0.138 µM, 0.0329 µM, 56.9 µM and 4.2.
`CC(CN)CNc1nc2ccc(Cl)cc2c2[nH]c3ccccc3c12` (configuration not stated): the IC50 worked out at 1.92 µM in the data set on L6, 0.0295 µM with Plasmodium falciparum [1], 0.059 µM in the data set on Plasmodium falciparum [3] and 12.7 µM in data set [6]. Further, the selectivity ratio in data set [2] stood at 65; in data set [4], 32.5. Besides, in data set [5], the Ratio IC50 is 2.
For the compound `CN(C)CCCNc1nc2ccccc2c2c1c1ccccc1n2C`, the IC50 in the data set on L6 was 0.701 µM; in the data set with Plasmodium falciparum [1], 0.0932 µM; in data set [6] it was over 1000 µM. For the same compound, the selectivity ratio in data set [2] came out at 7.5.
For `NCCCNc1nc2ccc(Br)cc2c2[nH]c3ccccc3c12`, in that order: 0.891 µM, 0.0081 µM, 19.4 µM and 110.
Turning to `c1ccc(CNc2nc3ccccc3c3[nH]c4ccccc4c23)cc1`, the figures for the IC50 (in the data set on L6; in the data set with Plasmodium falciparum [1]; in data set [6]) were 2.93 µM, 0.0186 µM and 30.6 µM, respectively. For the same compound, the selectivity ratio in data set [2] stood at 158.
The matching figures for `Cn1c2ccccc2c2c(NCCCN)nc3ccc(Cl)cc3c21`: 0.62 µM, 0.0354 µM, 28 µM and 17.5.
Turning to `COc1ccc2nc(NCCCNC(=O)Nc3ccccc3)c3c4ccccc4[nH]c3c2c1`, the IC50 with L6 worked out at 1.52 µM; with Plasmodium falciparum [1] it was 0.0171 µM; with Plasmodium falciparum [3], 0.0196 µM; in data set [6], 14.8 µM. Besides, the selectivity ratio in data set [2] came out at 88.8; in data set [4], 77.4. Also, the Ratio IC50 in data set [5] worked out at 1.1.
Regarding `Cn1c2ccccc2c2c(NCCCN)nc3ccccc3c21`, the IC50 worked out at 0.279 µM in the data set on L6, 0.0723 µM in the data set on Plasmodium falciparum [1], 0.0854 µM with Plasmodium falciparum [3] and 24.2 µM in data set [6]. Further, the values for the selectivity ratio in data set [2] and in data set [4] were 3.9 and 3.3, respectively. Moreover, in data set [5], the Ratio IC50 stood at 1.2.
On to `COc1ccc(Nc2nc3ccccc3c3[nH]c4ccccc4c23)c(OC)c1`, for which the IC50 worked out at 15.2 µM in the data set on L6, 0.317 µM in the data set with Plasmodium falciparum [1] and 44.1 µM in data set [6]. The selectivity ratio in data set [2] is 48.
The matching figures for `Cn1c2ccccc2c2c(NCCCN)nc3ccc(Br)cc3c21`: 0.825 µM, 0.0313 µM, 26.6 µM and 26.3.
Take `Cn1c2ccccc2c2c(NCC(C)(C)CN)nc3ccc(Cl)cc3c21`: the IC50 in the data set on L6 was 0.425 µM; with Plasmodium falciparum [1] it was 0.0954 µM; in data set [6], 38.4 µM. For the same compound, in data set [2], the selectivity ratio came to 4.5.
Take `Cn1cc2c3ccccc3nc-2c2ccccc21` [ISOCRYPTOLEPINE]: the selectivity ratio in data set [4] was 1.5.
`NCCCNc1nc2ccc(F)cc2c2[nH]c3ccccc3c12`: the IC50 in the data set with L6 was 0.639 µM; in the data set on Plasmodium falciparum [1] it was 0.013 µM; in data set [6], 14.3 µM. Moreover, the selectivity ratio in data set [2] amounted to 49.1.
With `NCCCCNc1nc2ccccc2c2[nH]c3ccccc3c12`, the figures for the IC50 (with L6; with Plasmodium falciparum [1]; in data set [6]) were 0.739 µM, 0.0361 µM and 62 µM, respectively. For the same compound, the selectivity ratio in data set [2] was 20.5.
`CN(C)CCCNc1nc2ccc(Br)cc2c2c1c1ccccc1n2C`: the half-inhibitory concentration (IC50) in the data set with L6 stood at 0.457 µM; in the data set with Plasmodium falciparum [1], 0.0486 µM; in data set [6] it was 39.9 µM. For the same compound, the selectivity ratio in data set [2] came out at 9.4.
The matching figures for `Cn1c2ccccc2c2c(NCC(C)(C)CN)nc3ccc(Br)cc3c21`: 0.576 µM, 0.0583 µM, 41.2 µM and 9.9.
`Cn1c2ccccc2c2c(NCCCNC(=O)Nc3ccccc3)nc3ccccc3c21`: the IC50 was 0.108 µM in the data set with L6, 0.0073 µM in the data set on Plasmodium falciparum [1] and 22.7 µM in data set [6]. In addition, the selectivity ratio in data set [2] was determined as 14.8.
For `Cc1ccc2nc(NCCCN)c3c4ccccc4n(C)c3c2c1`, in that order: 0.192 µM, 0.0314 µM, 29.5 µM and 6.1.
As to `c1ccc2c(c1)nc(NCC1CCCO1)c1c3ccccc3[nH]c21` (configuration not stated), the figures for the IC50 (in the data set with L6; with Plasmodium falciparum [1]; in data set [6]) were 2.05 µM, 0.113 µM and 148 µM, respectively. The selectivity ratio in data set [2] was 18.1.
For `Cn1c2ccccc2c2c(NCCCN)nc3ccc(F)cc3c21`, in that order: 0.292 µM, 0.0527 µM, 25.8 µM and 5.5.
As for `CCN(CC)Cc1cc(Nc2ccnc3cc(Cl)ccc23)ccc1O`, in data set [6], the IC50 amounted to 11 µM.
For `CN(C)CCCNc1nc2ccc(Cl)cc2c2c1c1ccccc1n2C`, the IC50 turned out to be 0.313 µM in the data set with L6, 0.0409 µM in the data set with Plasmodium falciparum [1] and 25.9 µM in data set [6]. In addition, the selectivity ratio in data set [2] worked out at 7.7.
For the compound `CCN(CC)C(=O)NCCCNc1nc2ccccc2c2[nH]c3ccccc3c12`, the IC50 in the data set on L6 was 3.57 µM; in the data set on Plasmodium falciparum [1], 0.0411 µM; in data set [6], 39.2 µM. Moreover, the selectivity ratio in data set [2] was found to be 86.8.
Consider `CCN(CC)CCCC(C)Nc1ccnc2cc(Cl)ccc12` (configuration not stated) [CHLOROQUINE], for which the IC50 in data set [6] is 30 µM.
For `C[C@@H]1CC[C@H]2[C@@H](C)C(=O)O[C@@H]3O[C@@]4(C)CC[C@@H]1[C@]32OO4` [ARTEMISININ], the IC50 amounted to 0.0043 µM with Plasmodium falciparum [1] and 0.0028 µM in the data set on Plasmodium falciparum [3]. Besides, the Ratio IC50 in data set [5] came out at 0.7.
In the case of `OCCNc1nc2ccccc2c2[nH]c3ccccc3c12`, the IC50 with L6 is 0.891 µM; in the data set with Plasmodium falciparum [1], 0.141 µM; in data set [6], 200 µM. The selectivity ratio in data set [2] was found to be 6.3.
For the compound `O=C(NCCCNc1nc2cccc(Br)c2c2[nH]c3ccccc3c12)Nc1ccccc1`, the IC50 with L6 amounted to 3.62 µM; in the data set with Plasmodium falciparum [1] it was 0.289 µM; in data set [6], 22 µM. The selectivity ratio in data set [2] amounted to 12.6.
The matching figures for `CS(=O)(=O)NCCCNc1nc2ccccc2c2[nH]c3ccccc3c12`: 1.06 µM, 0.0543 µM, 118 µM and 19.6.
Take `O=C(NCCCNc1nc2ccc([N+](=O)[O-])cc2c2[nH]c3ccccc3c12)Nc1ccccc1`: the IC50 was determined as 4.64 µM in the data set on L6, 0.0242 µM in the data set with Plasmodium falciparum [1] and 15.2 µM in data set [6]. Besides, the selectivity ratio in data set [2] turned out to be 192.
The matching figures for `Cn1c2ccccc2c2c(Cl)nc3ccccc3c21`: 17.3 µM, 7.39 µM, over 1000 µM and 2.3.
